In PMC10922391 (Cell chemical biology, 2023):

Key:
comCDE locus = assay: Luciferase reporter assay of comCDE locus activation; format: cell-based, S. sanguinis VMC66; details: PcomCDEluc reporter; for activity relative to each other / activity class of CSP derivatives: luminescence, 20 min, 37 °C
Outline: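 Overnight VMC66 PcomCDEluc reporter culture diluted 1:10 and held 30 min at 37 °C, 5% CO2. 198 μL per well received 2 μL DMSO or serially diluted synthetic peptide. After 20 min at 37 °C, 5% CO2, luminescence was read on a plate reader. EC50 values were fitted from three independent experiments.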

[1] = tested on: S. sanguinis harboring toxicity reporter; assay: Competence-coupled toxicity reporter growth assay; format: cell-based; details: 5-FOA final 1 mg/mL in THY; OD600 at 12 h; WT S. sanguinis + RT; n = 3
S. sanguinis = assay: CSP-induced DNA transformation efficiency; format: cell-based; details: C+Y media
Outline: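 Cultures grown in THY or C+Y (a chemically defined medium with 2.2 g/L yeast extract) at 37 °C, 5% CO2. Diluted culture (500 μL) mixed with 113 nM CSP and 10 ng target DNA (linear knockout cassette or blank plasmid). Incubated a further 90 min, then plated on THY with selective antibiotic. Colonies counted after two days. Mean of three independent replicates with standard deviation.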

Compound | activity relative to each other / activity class of CSP derivatives (comCDE locus) | further results
H-WDLRGVPNPWGWIFGR-OH [16mer] | similarly active | 
H-FWDLRGVPNPWGWIFGR-OH [17mer] | inactive | 
H-DLRGVPNPWGWIFG-OH |  | potency of CSP analog lacking the C-terminal AA (comCDE locus; Figure S1): significantly less-potent
O=C(O)c1[nH]c(=O)[nH]c(=O)c1F [5’-FOA, 5-Fluoroorotic acid] |  | competence-coupled growth defect with toxicity reporter, WT [1]: could induce significant growth defect in WT S. sanguinis background
H-TFWDLRGVPNPWGWIFGR-OH [18mer] | inactive | 
H-DLRGVPNPWGWIFGR-OH [15mer] | similarly active | transformation efficiency, C+Y vs THY (S. sanguinis): drop in transformation efficiency
